From ChEMBL document CHEMBL2163238, “Design, synthesis, and biological evaluation of N-alkylated deoxynojirimycin (DNJ) derivatives for the treatment of dengue virus infection” (J Med Chem, 2012)
In brackets after ≈: the same amount, converted by molar mass. Activity calls are given as the source filed them. No cut-off for these calls is given here.

Legend:
[1] = Metabolic stability in mouse liver microsomes at 60 mins; format: ADME, Microsome; details: read-out: Stability
[2] = Metabolic stability in rat liver microsomes at 60 mins; format: ADME, Microsome; details: read-out: Stability
[3] = Metabolic stability in human liver microsomes at 60 mins; format: ADME, Microsome; details: read-out: Stability
[4] = Cytotoxicity against BHK cells assessed as cell viability by MTT assay; format: cell-based, Mesocricetus auratus; details: hamster
[5] = system: dengue virus type 2; assay: Antiviral activity against 0.01 MOI DENV-2 NGC infected in BHK cells assessed as reduction in viral titer after 48 hrs; format: functional, organism-based
In short: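 BHK cells infected with DENV-2 New Guinea C at MOI 0.01 for 1 h. Inoculum removed, then compounds at 0.1–100 μM for 48 h at 37 °C. Supernatants titrated on Vero monolayers as 10-fold dilutions under 0.5% methylcellulose for 3–5 days. Foci detected by 4G2 immunostaining or crystal violet plaques. EC50 from dose–response curves, mean of 3 independent experiments.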

[6] = Cytotoxicity against MDBK cells assessed as cell viability by MTT assay; format: cell-based, Bos taurus; details: cattle
[7] = Antiviral activity against 1 MOI BVDV NADL infected in MDBK cells assessed as reduction in viral titer after 22 hrs; format: functional, cell-based, Bovine viral diarrhea virus 1-NADL; details: Bovine viral diarrhea virus isolates and strains, MDBK, 22 h
In short: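 MDBK cells (2×10^5) infected 24 h after seeding with BVDV NADL at MOI 1, with 1 h adsorption at 37 °C. Washed, then compounds at 0.1–100 μM. Media harvested 22 h post-infection and plaque-titrated on MDBK under 1% methylcellulose for 3 days. Plaques counted directly or after neutral red staining. EC50 from dose–response curves, mean of 3 independent experiments.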

[8] = biological target: T1, CYP3A4 (Homo sapiens, UniProt P08684); assay: (§1) Inhibition of human CYP3A4 using testosterone as substrate at 10 uM; format: ADME; details: probe testosterone
In short: (§2)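 Inhibition of CYP isoforms with compound at 10 μM, reported as % inhibition. CYP3A4 run with midazolam or testosterone as substrate.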

[9] = biological target: CYP2D6 (Homo sapiens, UniProt P10635); assay: Inhibition of human CYP2D6 at 10 uM; format: ADME
In short: (§3)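 Inhibition of CYP isoforms by compounds tested at 10 μM, given as percent inhibition; contract in vitro ADME panel.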

[10] = biological target: T1, CYP3A4; assay: Inhibition of human CYP3A4 using midazolam as substrate at 10 uM; format: ADME; details: probe midazolam; in short: as §2
[11] = biological target: CYP2C19 (Homo sapiens, UniProt P33261); assay: Inhibition of human CYP2C19 at 10 uM; format: ADME; in short: as §2
[12] = biological target: CYP2C9 (Homo sapiens, UniProt P11712); assay: Inhibition of human CYP2C9 at 10 uM; format: ADME; in short: as §3
[13] = biological target: T2, CYP1A2 (Homo sapiens, UniProt P05177); assay: Inhibition of human CYP1A2 at 10 uM; format: ADME; in short: as §2
T2 sequence (P05177 whole entry): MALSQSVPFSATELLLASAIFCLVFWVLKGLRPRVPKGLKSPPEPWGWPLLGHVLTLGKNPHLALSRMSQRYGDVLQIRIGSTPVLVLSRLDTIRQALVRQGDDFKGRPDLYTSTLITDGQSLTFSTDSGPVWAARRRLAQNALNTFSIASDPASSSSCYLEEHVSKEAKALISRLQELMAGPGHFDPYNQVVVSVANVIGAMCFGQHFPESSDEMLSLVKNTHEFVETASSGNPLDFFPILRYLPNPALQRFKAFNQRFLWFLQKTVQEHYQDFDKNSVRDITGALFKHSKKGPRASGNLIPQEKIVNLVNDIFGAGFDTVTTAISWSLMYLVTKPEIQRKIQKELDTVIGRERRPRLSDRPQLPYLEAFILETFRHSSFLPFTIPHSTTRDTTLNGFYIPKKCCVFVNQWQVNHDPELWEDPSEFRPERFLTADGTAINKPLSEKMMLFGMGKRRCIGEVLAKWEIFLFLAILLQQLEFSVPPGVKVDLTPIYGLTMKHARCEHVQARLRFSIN

[14] = Plasma protein binding in mouse plasma; format: ADME, cell-free; details: read-out: PPB (converted)
In short: (§4)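 Binding of compound to human, rat or mouse plasma protein, reported as % bound.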

[15] = Plasma protein binding in rat plasma; format: ADME, cell-free; details: read-out: PPB (converted); in short: as §4
[16] = Plasma protein binding in human plasma; format: ADME, cell-free; details: read-out: PPB (converted); in short: as §4
[17] = Aqueous solubility in PBS at pH 7.4; format: physicochemical; details: buffer
[18] = Aqueous solubility in PBS at pH 4; format: physicochemical; details: buffer
[19] = biological target: Cytochrome P450 3A4 (Homo sapiens, UniProt P08684); assay: as §1; format: ADME; details: 10 µM; in short: as §2
[20] = system: MDBK; assay: Competitive inhibition of endoplasmic reticulum-resident alpha-glucosidase in MDBK cells infected with 1 MOI BVDV assessed as decrease in viral E2 protein mobility at 0.8 to 100 uM after 24 hrs by Western blotting; format: cell-based; details: Bos taurus
In short: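 MDBK cells infected with BVDV at MOI 1 for 1 h, then compounds at 0.8, 4.0, 20 and 100 μM. Cells lysed in Laemmli buffer, run on 12% polyacrylamide gel and transferred to nitrocellulose. BVDV E2 mobility probed with monoclonal WB166 and β-actin detected in parallel. IR-dye secondary antibody, Odyssey imaging.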

[21] = Selectivity index, ratio of CC50 for BHK cells to EC50 for DENV-2 NGC infected in BHK cells
In short: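 BHK cells infected with DENV-2 New Guinea C at MOI 0.01 for 1 h, then compounds at 0.1–100 μM for 48 h at 37 °C. Supernatant titrated on Vero cells under 0.5% methylcellulose, 3–5 days; foci by 4G2 immunostaining or crystal violet plaques. EC50 from yield curves; MTT CC50 in uninfected BHK; SI = CC50/EC50.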

[22] = Selectivity index, ratio of CC50 for MDBK cells to EC50 for BVDV NADL infected in MDBK cells
In short: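 MDBK cells infected with BVDV NADL at MOI 1, 1 h at 37 °C, washed, then compounds at 0.1–100 μM. Media harvested at 22 h, plaque-titrated on MDBK under 1% methylcellulose for 3 days, neutral red or direct count. EC50 from yield curves; MTT CC50 in uninfected MDBK; SI = CC50/EC50.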

[23] = Oral bioavailability in Sprague-Dawley rat at 25 mg/kg; format: ADME, organism-based; details: in vivo
[24] = system: Dengue virus; assay: Antiviral activity against 0.01 MOI DENV infected in human Huh7.5 cells assessed as reduction in viral […] protein level at 0.1 to 100 uM after 2 days by Western blotting; format: functional, organism-based; details: Huh-7
[25] = Cytotoxicity against human Huh7.5 cells assessed as cell viability by DRAQ5 and Sapphire 700 staining; details: huh-7

Chain of CYP2C9 (P11712 whole entry): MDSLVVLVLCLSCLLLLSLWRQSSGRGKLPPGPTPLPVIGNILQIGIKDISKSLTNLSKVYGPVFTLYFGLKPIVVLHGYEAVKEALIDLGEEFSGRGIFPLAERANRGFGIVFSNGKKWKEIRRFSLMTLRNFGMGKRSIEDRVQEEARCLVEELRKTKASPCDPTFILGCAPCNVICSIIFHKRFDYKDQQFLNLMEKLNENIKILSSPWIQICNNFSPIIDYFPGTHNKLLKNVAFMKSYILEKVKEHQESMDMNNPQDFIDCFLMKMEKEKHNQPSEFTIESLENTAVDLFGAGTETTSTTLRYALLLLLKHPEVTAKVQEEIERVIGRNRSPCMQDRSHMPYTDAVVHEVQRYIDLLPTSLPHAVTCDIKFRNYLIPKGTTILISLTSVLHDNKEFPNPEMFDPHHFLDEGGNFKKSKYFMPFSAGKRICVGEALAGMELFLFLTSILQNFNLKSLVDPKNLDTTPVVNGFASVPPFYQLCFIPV
T1 sequence (P08684 whole entry, canonical isoform): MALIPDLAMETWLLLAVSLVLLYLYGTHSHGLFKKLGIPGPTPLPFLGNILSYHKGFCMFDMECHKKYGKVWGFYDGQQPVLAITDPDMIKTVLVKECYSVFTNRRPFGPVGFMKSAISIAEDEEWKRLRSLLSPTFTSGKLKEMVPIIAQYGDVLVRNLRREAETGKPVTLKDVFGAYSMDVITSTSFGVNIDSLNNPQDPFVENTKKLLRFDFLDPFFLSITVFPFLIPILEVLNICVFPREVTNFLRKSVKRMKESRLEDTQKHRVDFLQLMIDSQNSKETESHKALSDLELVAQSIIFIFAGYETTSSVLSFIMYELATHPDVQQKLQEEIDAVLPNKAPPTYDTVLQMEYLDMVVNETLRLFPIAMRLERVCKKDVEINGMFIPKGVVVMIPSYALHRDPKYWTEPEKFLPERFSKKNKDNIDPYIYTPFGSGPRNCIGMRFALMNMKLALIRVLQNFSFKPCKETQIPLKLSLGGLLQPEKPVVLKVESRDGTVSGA
Chain of Cytochrome P450 3A4 (P08684 whole entry): as the sequence (P08684 whole entry, canonical isoform) above
Chain of CYP2C19 (P33261 whole entry): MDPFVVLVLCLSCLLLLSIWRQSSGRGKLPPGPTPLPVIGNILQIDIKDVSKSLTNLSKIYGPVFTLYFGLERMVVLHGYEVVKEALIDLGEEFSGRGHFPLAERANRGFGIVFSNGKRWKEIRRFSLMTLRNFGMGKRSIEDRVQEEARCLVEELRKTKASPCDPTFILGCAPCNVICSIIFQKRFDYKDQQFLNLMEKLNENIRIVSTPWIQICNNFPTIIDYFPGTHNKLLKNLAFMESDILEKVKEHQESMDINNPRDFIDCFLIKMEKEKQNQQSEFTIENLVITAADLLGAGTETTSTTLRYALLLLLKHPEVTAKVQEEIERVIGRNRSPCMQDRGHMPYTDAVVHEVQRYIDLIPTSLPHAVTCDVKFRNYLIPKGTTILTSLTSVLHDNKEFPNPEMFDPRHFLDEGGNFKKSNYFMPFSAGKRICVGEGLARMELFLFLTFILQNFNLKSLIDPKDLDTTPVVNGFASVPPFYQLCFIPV
Chain of CYP2D6 (P10635 whole entry, canonical isoform): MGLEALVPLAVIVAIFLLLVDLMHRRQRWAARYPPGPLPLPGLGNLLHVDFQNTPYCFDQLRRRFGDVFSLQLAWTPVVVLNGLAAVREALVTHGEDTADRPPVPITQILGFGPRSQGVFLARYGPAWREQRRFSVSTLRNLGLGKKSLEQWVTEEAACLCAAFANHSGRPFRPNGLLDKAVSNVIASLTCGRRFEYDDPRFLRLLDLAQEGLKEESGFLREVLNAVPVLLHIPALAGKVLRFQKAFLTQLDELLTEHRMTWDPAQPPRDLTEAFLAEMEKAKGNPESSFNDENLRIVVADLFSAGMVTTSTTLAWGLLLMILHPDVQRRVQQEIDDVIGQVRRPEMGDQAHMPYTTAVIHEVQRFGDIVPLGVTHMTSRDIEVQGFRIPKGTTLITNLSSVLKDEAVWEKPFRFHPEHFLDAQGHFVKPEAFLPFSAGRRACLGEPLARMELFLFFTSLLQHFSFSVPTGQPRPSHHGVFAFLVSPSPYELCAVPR

Row | SMILES | remaining at 1 h [1] | remaining at 1 h [2] | remaining at 1 h [3] | CC50 [4] | EC50 [5] | CC50 [6] | EC50 [7] | inhibition at 10 µM [9] | inhibition at 10 µM [10] | inhibition at 10 µM [11] | inhibition at 10 µM [12] | inhibition at 10 µM [13] | fraction unbound [14] | fraction unbound [15] | fraction unbound [16] | solubility [17] | solubility [18] | inhibition (INH) [19] | Activity [24] | Activity [5] | also measured
1 | COc1ccccc1OCCCCCCN1C[C@H](O)[C@@H](O)[C@H](O)[C@H]1CO | 92% | 98% | 99% | > 500000 nM | 800 nM | > 500000 nM | 1000 nM | 8.7% | 12.1% | -4.4% | 11.7% | -1.6% | 0.31 | 0.3 | 0.35 | 293 µM (≈ 108 µg/mL) | 286 µM (≈ 106 µg/mL) | – | – | – | inhibition at 10 µM [8]: -2.4%
2 | Cc1cccc(OCCCCCCN2C[C@H](O)[C@@H](O)[C@H](O)[C@H]2CO)c1 | […] | 81% | 87% | > 500000 nM | 600 nM | > 500000 nM | 600 nM | 12.8% | 28.7% | 3.9% | 8.9% | 21.4% | 0.17 | 0.21 | 0.2 | 286 µM (≈ 101 µg/mL) | 279 µM (≈ 98.6 µg/mL) | 2.3% | – | – | –
3 | CCCC(CCC)OCCCCCCN1C[C@H](O)[C@@H](O)[C@H](O)[C@H]1CO | 77% | 80% | 73% | 425000 nM | 300 nM | > 500000 nM | 600 nM | 9.1% | 2.5% | -1.1% | 43.5% | 2% | 0.17 | 0.23 | 0.09 | 302 µM (≈ 109 µg/mL) | 290 µM (≈ 105 µg/mL) | 4.2% | – | – | –
4 | OC[C@@H]1[C@@H](O)[C@H](O)[C@@H](O)CN1CCCCCCOC1CCCCC1 | – | – | – | > 500000 nM | 1600 nM | 480000 nM | 400 nM | – | – | – | – | – | – | – | – | – | – | – | – | – | inhibition [20]: Active; Ratio CC50/EC50 [21]: >312; Ratio CC50/EC50 [22]: 1200
5 | CCC(O)(CC)CCCCCCN1C[C@H](O)[C@@H](O)[C@H](O)[C@H]1CO | 104% | 98% | 99% | > 500000 nM | 6500 nM | > 500000 nM | 6200 nM | 1.2% | 21% | 37% | 9.6% | 7.9% | 0.6 | 0.7 | 0.67 | 315 µM (≈ 105 µg/mL) | 315 µM (≈ 105 µg/mL) | – | Active | Dose-dependent effect | inhibition [20]: Active; bioavailability [23]: 56%; inhibition at 10 µM [8]: 20.5%; Activity [25]: Non-toxic
6 | OC[C@@H]1[C@@H](O)[C@H](O)[C@@H](O)CN1CCCCCCOC1CCCCCC1 | 92% | 90% | 89% | > 500000 nM | 500 nM | > 500000 nM | 1400 nM | 2.5% | 21.2% | -4.9% | 5% | 9% | 0.15 | 0.35 | 0.29 | 295 µM (≈ 106 µg/mL) | 286 µM (≈ 103 µg/mL) | 3.1% | Active | Dose-dependent effect | Activity [25]: Non-toxic
7 | OC[C@@H]1[C@@H](O)[C@H](O)[C@@H](O)CN1CCCCCCOc1cccc(C(F)(F)F)c1 | 92% | 81% | 94% | 400000 nM | 400 nM | > 500000 nM | 1500 nM | 3.4% | -18.5% | -2.5% | 37.6% | 0.2% | 0.08 | 0.1 | 0.07 | 278 µM (≈ 113 µg/mL) | 281 µM (≈ 114 µg/mL) | 3.2% | – | – | –
8 | CCCOc1cccc(CCCN2C[C@H](O)[C@@H](O)[C@H](O)[C@H]2CO)c1 | 87% | 97% | 99% | > 500000 nM | 300 nM | > 500000 nM | 1200 nM | 11% | 8.6% | 2.8% | 10.5% | 15.9% | 0.4 | 0.43 | 0.32 | 288 µM (≈ 97.8 µg/mL) | 281 µM (≈ 95.4 µg/mL) | – | Active | Dose-dependent effect | inhibition [20]: Active; inhibition at 10 µM [8]: 0.7%; Activity [25]: Non-toxic
9 | OC[C@@H]1[C@@H](O)[C@H](O)[C@@H](O)CN1CCCCCCOCc1ccccc1 | 97% | 91% | 104% | > 500000 nM | 400 nM | > 500000 nM | 1500 nM | 9.1% | 6.6% | 14.2% | 10.7% | 17.3% | 0.47 | 0.51 | 0.48 | 288 µM (≈ 102 µg/mL) | 282 µM (≈ 99.7 µg/mL) | 3.3% | Active | Dose-dependent effect | Activity [25]: Non-toxic
10 | OC[C@@H]1[C@@H](O)[C@H](O)[C@@H](O)CN1CCCCCCOc1cccc(F)c1 | 104% | […] | 87% | > 500000 nM | 400 nM | > 500000 nM | 500 nM | 10.3% | -2.3% | 0.7% | 6.2% | 0.2% | 0.21 | 0.29 | 0.22 | 283 µM (≈ 101 µg/mL) | 271 µM (≈ 96.9 µg/mL) | – | Active | Dose-dependent effect | inhibition at 10 µM [8]: -2.3%; Activity [25]: Non-toxic
